From ChEMBL document CHEMBL1145345, “Galactosyl derivatives of L-arginine and D-arginine: synthesis, stability, cell permeation, and nitric oxide production in pituitary GH3 cells” (J Med Chem, 2006)
Active and inactive are the calls of the source. The rule behind the calls is not given here.

Legend:
Format in all cases: functional, cell-based
[1] = system: AEC; experiment: Increase in DAF2 monitored NO production in BAEC at 10 mM after 30 mins; settings: Bos taurus
Outline: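 Bovine aortic endothelial cells grown in DMEM/10% FBS, exposed to 10 mM compound in normal Krebs solution (pH 7.4) for 30 min at 37 °C. Then loaded with 10 µM DAF-2DA for 30 min, fixed with 4% paraformaldehyde for 5 min, and imaged by fluorescence microscopy (ex/em 495/515 nm). Output is % of Krebs-only control fluorescence.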

[2] = system: GH3; experiment: Area under DAF2 monitored nitrite production in GH3 cells-incubation period curve
[3] = system: GH3; experiment: Increase in DAF2 monitored NO production in GH3 cells at 30 mins
Outline: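 GH3 cells in F10 with 10% FBS and 15% horse serum, treated 30 min at 37 °C with 3, 10 or 30 mM compound in normal Krebs (pH 7.4). Loaded with 10 µM DAF-2DA for 30 min, fixed in 4% paraformaldehyde, and fluorescence read by densitometry at 495/515 nm. Reported as % of Krebs-only control; mean ± S.E. of three values from three sessions.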

[4] = system: GH3; experiment: Increase in DAF2 monitored nitrite production in GH3 cells at 30 mins

N=C(N)NCCC[C@H](N)C(=O)O
Activity [1]: Active | AUC [2]: 1390 ng·h/mL

N=C(N)NCCC[C@@H](N)C(=O)O
Activity [1]: Active | AUC [2]: 2470 ng·h/mL

NC(N)=NCCC[C@H](N)C(=O)OC[C@H]1O[C@H](O)[C@H](O)[C@@H](O)[C@H]1O
Activity [3]: Active | Activity [4]: Active | Activity [1]: Active

NC(N)=NCCC[C@@H](N)C(=O)OC[C@H]1O[C@H](O)[C@H](O)[C@@H](O)[C@H]1O
Activity [1]: Active | AUC [2]: 7500 ng·h/mL
